Data: ChEMBL document CHEMBL3352723, “6-(Hetero)Arylpurine nucleotides as inhibitors of the oncogenic target DNPH1: synthesis, structural studies and cytotoxic activities” (Eur J Med Chem, 2014)
Calls of active or inactive are those of the source. No cut-off for these calls is given here.

Experiments:
MCF7 = experiment: Cytotoxicity against human MCF7 cells at 10 uM after 72 hrs by MTT assay; conditions: MCF7, 72 h, read-out: INH
HCT-15 = conditions: Homo sapiens, 10 uM
HCT-116 = conditions: Homo sapiens, 10 uM
HL-60 = conditions: Homo sapiens, 10 uM
PC-3 = conditions: Homo sapiens, 10 uM
[1] = Cytotoxicity against human HCT15 cells after 72 hrs by MTT assay; conditions: HCT-15, 72 h
[2] = Cytotoxicity against human HCT116 cells after 72 hrs by MTT assay; type: functional, cell-based; conditions: HCT-116, 72 h
Procedure, shortened: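 Cells grown in RPMI 1640 with L-glutamine, 10% FCS, penicillin/streptomycin and fungizone at 37 °C under 5% CO2. Seeding was 2000 cells/well for HCT116 and HL60 and 600 for HCT15; compounds added after 24 h in DMSO (1% final). Viable cells read at 490 nm with MTS reagent.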

[3] = Cytotoxicity against human HL60 cells after 72 hrs by MTT assay; conditions: HL-60, 72 h
[4] = Cytotoxicity against human HCT15 cells at 10 uM after 72 hrs by MTT assay; conditions: HCT-15, 72 h, read-out: INH
[5] = Cytotoxicity against human HCT116 cells at 10 uM after 72 hrs by MTT assay; conditions: HCT-116, 72 h, read-out: INH
[6] = Cytotoxicity against human HL60 cells at 10 uM after 72 hrs by MTT assay; conditions: HL-60, 72 h, read-out: INH
[7] = Cytotoxicity against human PC3 cells at 10 uM after 72 hrs by MTT assay; conditions: PC-3, 72 h, read-out: INH

Structure (SMILES) | inhibition at 10 µM (MCF7) | inhibition (HCT-15) | inhibition (HCT-116) | inhibition (HL-60) | inhibition (PC-3) | IC50 [1] | IC50 [2] | IC50 [3] | inhibition at 10 µM [4] | inhibition at 10 µM [5] | inhibition at 10 µM [6] | inhibition at 10 µM [7]
O=C(O)c1ccc(-c2cccc(-c3ncnc4c3ncn4[C@@H]3O[C@H](COP(=O)(O)O)[C@@H](O)[C@H]3O)c2)cc1 | > 90% | inactive | inactive | inactive | inactive |  |  |  |  |  |  | 
O=P(O)(O)OC[C@H]1O[C@@H](n2cnc3c(-c4ccoc4)ncnc32)[C@H](O)[C@@H]1O | > 90% |  |  |  |  | 1.3 µM | 5.5 µM | 15.4 µM | > 90% | > 90% | > 90% | > 90%
O=P(O)(O)OC[C@H]1O[C@@H](n2cnc3c(-c4cccc(Br)c4)ncnc32)[C@H](O)[C@@H]1O | > 90% |  |  |  |  | 0.6 µM |  | 3.9 µM | > 90% | > 90% | > 90% | > 90%
O=P(O)(O)OC[C@H]1O[C@@H](n2cnc3c(-c4ccc(Cl)s4)ncnc32)[C@H](O)[C@@H]1O | > 90% |  |  |  |  | 1 µM |  | 6.5 µM | > 90% | > 90% | > 90% | > 90%
O=P(O)(O)OC[C@H]1O[C@@H](n2cnc3c(-c4ccc(O)cc4)ncnc32)[C@H](O)[C@@H]1O | > 90% |  |  |  |  | 0.3 µM | 4.1 µM | 0.5 µM | > 90% | > 90% | > 90% | > 90%
O=P(O)(O)OC[C@H]1O[C@@H](n2cnc3c(-c4ccc5cc[nH]c5c4)ncnc32)[C@H](O)[C@@H]1O | > 90% |  |  |  |  | 1.4 µM | > 80 µM | 0.5 µM | > 90% | > 90% | > 90% | > 90%
O=P(O)(O)OC[C@H]1O[C@@H](n2cnc3c(-c4ccccc4)ncnc32)[C@H](O)[C@@H]1O | > 90% |  |  |  |  | 0.7 µM | 3.2 µM | 1.7 µM | > 90% | > 90% | > 90% | > 90%
O=P(O)(O)OC[C@H]1O[C@@H](n2cnc3c(NCc4ccccc4)ncnc32)[C@H](O)[C@@H]1O |  |  |  |  |  | 0.8 µM | 7.7 µM | 5 µM |  |  |  | 
O=P(O)(O)OC[C@H]1O[C@@H](n2cnc3c(-c4cccc(-c5cccc6c5sc5ccccc56)c4)ncnc32)[C@H](O)[C@@H]1O | > 90% | inactive | inactive | inactive | inactive |  |  |  |  |  |  | 
